Test results: ChEMBL document CHEMBL1124248, “Preparation and antischistosomal and antitumor activity of hycanthone and some of its congeners. Evidence for the mode of action of hycanthone” (1988)
Values joined by “and” are separate entries in the source; they are usually repeats but may differ in a detail not shown here. Identical values can stand only once.

How the values were obtained:
Mus musculus [1] = assay: In vivo antitumor activity against p-388 lymphocytic leukemia in mice at 6.25 mg/kg (Duplicate value); type: functional
How it was run: (§1)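 Murine P388 lymphocytic leukemia model tested by the National Cancer Institute. Compound given once daily for 9 days; activity expressed as T/C.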

Schistosoma mansoni [2] = assay: Incorporation of 6.3 M*10e6 [3H]uridine in hycanthone(HC) sensitive Schistosoma mansoni; type: functional
Mus musculus [3] = assay: In vivo antitumor activity against p-388 lymphocytic leukemia in mice at 50 mg/kg; type: functional; how it was run: as §1
Schistosoma mansoni [4] = assay: Incorporation of 1.3 [3H]uridine in hycanthone(HC) resistant Schistosoma mansoni; type: functional
How it was run: (§2)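 Adult HC-resistant S. mansoni were treated in vitro, and [3H]uridine incorporation by the worms was measured. Values are % of control. Concentrations are given in M × 10^6.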

Mus musculus [5] = assay: In vivo antitumor activity against p-388 lymphocytic leukemia in mice at 25 mg/kg (Duplicate value); type: functional; how it was run: as §1
Schistosoma mansoni [6] = assay: Day 50% survival of worms in culture of HC resistant Schistosoma mansoni; type: functional
How it was run: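 Adult HC-resistant S. mansoni were exposed in vitro and kept in culture. The value is the day by which 50% of worms were dead. Cultures were ended at different times in different experiments. Concentrations are given in M × 10^6.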

Schistosoma mansoni [7] = assay: Incorporation of 1.3 M *10e6 [3H]uridine in hycanthone(HC) sensitive Schistosoma mansoni; type: functional
Schistosoma mansoni [8] = assay: Day 50% survival of worms in culture of HC sensitive Schistosoma mansoni; type: functional
Mus musculus [9] = assay: In vivo antitumor activity against p-388 lymphocytic leukemia in mice at 12.5 mg/kg (Duplicate value); type: functional; how it was run: as §1
Schistosoma mansoni [10] = assay: Incorporation of 1.2 M *10e6 [3H]uridine in hycanthone(HC) resistant Schistosoma mansoni; type: functional; how it was run: as §2
Schistosoma mansoni [11] = assay: Incorporation of 6M*10e6 [3H]uridine in hycanthone(HC) sensitive Schistosoma mansoni; type: functional
Mus musculus [12] = assay: In vivo antitumor activity against p-388 lymphocytic leukemia in mice at 5 mg/kg; type: functional; how it was run: as §1
Mus musculus [13] = assay: In vivo antitumor activity against p-388 lymphocytic leukemia in mice at 10 mg/kg; type: functional; how it was run: as §1
Mus musculus [14] = assay: In vivo antitumor activity against p-388 lymphocytic leukemia in mice at 20 mg/kg; type: functional; how it was run: as §1
Schistosoma mansoni [15] = assay: Incorporation of 1.2 M *10e6 [3H]uridine in hycanthone(HC) sensitive Schistosoma mansoni; type: functional
Schistosoma mansoni [16] = assay: Incorporation of 6M*10e6 [3H]uridine in hycanthone(HC) resistant Schistosoma mansoni; type: functional; how it was run: as §2
Mus musculus [17] = assay: In vivo antitumor activity against p-388 lymphocytic leukemia in mice at 2.5 mg/kg; type: functional; how it was run: as §1
Nucleic Acid [18] = assay: In vitro binding of [3H]HC to calf thymus DNA was measured after 2 days; type: nucleic-acid assay; settings: Bos taurus
How it was run: (§3)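 0.02 µCi of 3H-labelled drug was added to 50 µg calf thymus DNA in 20 µL of 0.1 M citrate-phosphate buffer, pH 7. Incubated 1.5 h at 37 °C in the dark, diluted to 0.1 mL saline and dialyzed against saline at 4 °C for up to 4 days. Duplicate 10 µL samples taken from inside the bags at intervals were counted directly, or after TCA precipitation.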

Nucleic Acid [19] = assay: In vitro binding of [3H]HC to calf thymus DNA after precipitation with alcohol and TCA was measured after 2 hours; type: nucleic-acid assay; settings: Bos taurus; how it was run: as §3
Nucleic Acid [20] = assay: In vitro binding of [3H]HC to calf thymus DNA after precipitation with alcohol and TCA was measured after 4 day; type: nucleic-acid assay; settings: Bos taurus; how it was run: as §3
Nucleic Acid [21] = assay: In vitro binding of [3H]HC to calf thymus DNA after precipitation with alcohol and TCA was measured; type: nucleic-acid assay; settings: Bos taurus; how it was run: as §3
Nucleic Acid [22] = assay: In vitro binding of [3H]HC to calf thymus DNA was measured after 4 day; type: nucleic-acid assay; settings: Bos taurus; how it was run: as §3
Nucleic Acid [23] = assay: In vitro binding of [3H]HC to calf thymus DNA; type: nucleic-acid assay; settings: Bos taurus; how it was run: as §3
Nucleic Acid [24] = assay: Binding of 1x 10e-5 M [3H]HC to HeLa DNA; type: nucleic-acid assay; settings: Homo sapiens
How it was run: (§4)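 HeLa cells exposed 1 h to [3H]-labelled drug, washed three times with saline, then held 30 min at 37 °C in drug-free medium. After a 2 h digestion at 37 °C, crude DNA was ethanol-precipitated, purified on a CsCl density gradient, dialyzed and reprecipitated. DNA was quantified by A260. An aliquot was treated with DNase, and DNase-sensitive radioactivity was expressed as drug molecules per base pair.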

HeLa [25] = assay: Incorporation of 10e-5 M [3H]uridine in HeLa cells in presence of HC measured as as TCA precipitable radioactivity compared with non treated controls; type: functional, cell-based; settings: Homo sapiens
How it was run: (§5)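 HeLa cells (10^6 per duplicate tube) were incubated 1 h with drug. [3H]uridine was then added and incubation continued 1 h with drug present. Cells were washed with cold saline and precipitated with 10% TCA. Precipitates were collected on glass filters, TCA-washed and counted. Values are % TCA-precipitable radioactivity versus untreated controls.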

Nucleic Acid [26] = assay: Binding of 1x 10e-4 M [3H]HC to HeLa DNA; type: nucleic-acid assay; settings: Homo sapiens; how it was run: as §4
Nucleic Acid [27] = assay: In vitro binding of [3H]HC to calf thymus DNA after precipitation with alcohol and TCA was measured after 1 day; type: nucleic-acid assay; settings: Bos taurus; how it was run: as §3
HeLa [28] = assay: Incorporation of 2*10e-5 M [3H]-uridine in HeLa cells in absence of HC measured as as TCA precipitable radioactivity compared with non treated controls; type: functional, cell-based; settings: Homo sapiens
How it was run: (§6)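 HeLa cells (10^6 per duplicate tube) were exposed to drug for 1 h, washed three times with medium, then held 2 h in drug-free medium. [3H]uridine was added for 1 h. Cells were precipitated with 10% TCA, and precipitates were filter-collected and counted. Values are % TCA-precipitable radioactivity versus untreated controls.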

Nucleic Acid [29] = assay: In vitro binding of [3H]HC to calf thymus DNA was measured after 3 days; type: nucleic-acid assay; settings: Bos taurus; how it was run: as §3
Nucleic Acid [30] = assay: Binding of 5x 10e-4 M [3H]HC to HeLa DNA; type: nucleic-acid assay; settings: Homo sapiens; how it was run: as §4
Nucleic Acid [31] = assay: In vitro binding of [3H]-HC to calf thymus DNA after precipitation with alcohol and TCA was measured after 3 days; type: nucleic-acid assay; settings: Bos taurus; how it was run: as §3
HeLa [32] = assay: Incorporation of 2*10e-5 M [3H]uridine in HeLa cells in presence of HC measured as as TCA precipitable radioactivity compared with non treated controls; type: functional, cell-based; settings: Homo sapiens; how it was run: as §5
Nucleic Acid [33] = assay: In vitro binding of [3H]HC to calf thymus DNA was measured after 2 hours; type: nucleic-acid assay; settings: Bos taurus; how it was run: as §3
[34] = Total radioactivity of [3H]HC was evaluated after 2 hr; type: functional
How it was run: (§7)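 3H-labelled drug (0.02 µCi) was mixed with 50 µg calf thymus DNA in 0.1 M citrate-phosphate buffer, pH 7, and incubated in the dark for 1.5 h at 37 °C. The mix was diluted in saline and dialysed against saline at 4 °C. Duplicate samples drawn from inside the bags at intervals up to 4 days were counted directly.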

Nucleic Acid [35] = assay: In vitro binding of [3H]HC to calf thymus DNA was measured after 1 day; type: nucleic-acid assay; settings: Bos taurus; how it was run: as §3
Schistosoma mansoni [36] = assay: Incorporation of 1.4 M*10e6 [3H]uridine in hycanthone(HC) resistant Schistosoma mansoni; type: functional; how it was run: as §2
[37] = Total radioactivity of [3H]HC was evaluated after 2 hours; type: functional; how it was run: as §7
[38] = (§8) Total radioactivity of [3H]HC was evaluated after 3 days; type: functional; how it was run: as §7
HeLa [39] = assay: Incorporation of 10e-5 M [3H]uridine in HeLa cells in absence of HC measured as as TCA precipitable radioactivity compared with non treated controls; type: functional, cell-based; settings: Homo sapiens; how it was run: as §6
Schistosoma mansoni [40] = assay: Incorporation of 0.7 M *10e6 [3H]uridine in hycanthone(HC) sensitive Schistosoma mansoni; type: functional
HeLa [41] = assay: Incorporation of [3H]uridine in HeLa cells after 2x10e-5 M HC measured as as TCA precipitable radioactivity compared with non treated controls; settings: Homo sapiens
Schistosoma mansoni [42] = assay: Incorporation of 1.4 M*10e6 [3H]uridine in hycanthone(HC) sensitive Schistosoma mansoni; type: functional
Mus musculus [43] = assay: In vivo antitumor activity against p-388 lymphocytic leukemia in mice at 60 mg/kg; type: functional; how it was run: as §1
[44] = as §8; type: functional; how it was run: as §7; remark: listed apart in the source
Nucleic Acid [45] = assay: In vitro binding of [3H]HC to calf thymus DNA after precipitation with alcohol and TCA was measured after 2 day; type: nucleic-acid assay; settings: Bos taurus; how it was run: as §3

Structure (SMILES): CCN(CC)CCNc1ccc(COC(C)=O)c2sc3ccccc3c(=O)c12
- T/C (Mus musculus [1]): 123%
- Control (Schistosoma mansoni [2]): 4%
- T/C (Mus musculus [3]): 118%
- Control (Schistosoma mansoni [4]): 19%
- T/C (Mus musculus [5]): 125%
- Effect (Schistosoma mansoni [6]): >15 days and 7 days
- Control (Schistosoma mansoni [7]): 13%
- Effect (Schistosoma mansoni [8]): 7 days
- T/C (Mus musculus [9]): 129%

Structure (SMILES): CCN(CC)CCNc1ccc(COC(=O)OC)c2sc3ccccc3c(=O)c12
- Control (Schistosoma mansoni [10]): 80%
- Control (Schistosoma mansoni [11]): 6%
- T/C (Mus musculus [12]): 124%
- T/C (Mus musculus [13]): 124%
- Effect (Schistosoma mansoni [6]): 13 days and 6 days
- T/C (Mus musculus [14]): 122%
- Control (Schistosoma mansoni [15]): 32%
- Control (Schistosoma mansoni [16]): 28%
- Effect (Schistosoma mansoni [8]): 7 days and 6 days
- T/C (Mus musculus [17]): 118%

Structure (SMILES): CCN(CC)CCNc1ccc(CO)c2sc3ccccc3c(=O)c12 [HYCANTHONE]
- Radioactivity (Nucleic Acid [18]): 2300 c.p.m.
- Radioactivity (Nucleic Acid [19]): 430 c.p.m.
- Radioactivity (Nucleic Acid [20]): 200 c.p.m.
- Radioactivity (Nucleic Acid [21]): 350 c.p.m.
- Radioactivity (Nucleic Acid [22]): 1100 c.p.m.
- Radioactivity (Nucleic Acid [23]): 235000 c.p.m.
- Drug mol/base pair (Nucleic Acid [24]): < 4e-08
- Radioactivity (HeLa [25]): 32%
- Drug mol/base pair (Nucleic Acid [26]): < 4e-08
- Radioactivity (Nucleic Acid [27]): 330 c.p.m.
- Radioactivity (HeLa [28]): 68%
- Radioactivity (Nucleic Acid [29]): 1600 c.p.m.
- Drug mol/base pair (Nucleic Acid [30]): 7e-07
- Radioactivity (Nucleic Acid [31]): 265 c.p.m.
- Radioactivity (HeLa [32]): 37%
- Effect (Schistosoma mansoni [6]): >12 days
- Radioactivity (Nucleic Acid [33]): 50000 c.p.m.
- Radioactivity [34]: 100 c.p.m.
- Radioactivity (Nucleic Acid [35]): 3460 c.p.m.
- Control (Schistosoma mansoni [36]): 98%
- Radioactivity [37]: 20500 c.p.m.
- Radioactivity [38]: 700 c.p.m.
- Radioactivity (HeLa [39]): 88%
- Control (Schistosoma mansoni [40]): 20%
- Radioactivity (HeLa [41]): 68%
- Control (Schistosoma mansoni [42]): 30%
- T/C (Mus musculus [43]): 165
- Effect (Schistosoma mansoni [8]): 7 days
- Radioactivity [44]: 62 c.p.m.
- Radioactivity (Nucleic Acid [45]): 275 c.p.m.
